Test results reported in ChEMBL document CHEMBL2176900, “Design and synthesis of a novel series of bicyclic heterocycles as potent γ-secretase modulators” (J Med Chem, 2012).
≈ marks a conversion by molar mass, not a printed value. Calls of active or inactive are those of the source. No cut-off for these calls is given here.

What was measured:
Rattus norvegicus [1] = assay: Antialzheimer activity in Sprague-Dawley rat assessed as amyloid beta 37 level in CSF at 10 mg/kg, po at 2 hrs by ELISA relative to control; assay type: functional
Procedure, shortened: (§1)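 Male Sprague-Dawley rats (180-220 g), fasted overnight, were given 10 mg/kg by gastric intubation as a 5 mg/mL suspension in 0.5% methocellulose. At 2, 4, 7 and 25 h, 50 μL CSF was taken from the cisterna magna under isoflurane, then brain was collected. Aβ37/38/40/42 were measured by MesoScale Discovery sandwich immunoassays. Results are mean % change versus T = 0 h, n = 5.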

[2] = Plasma concentration in Sprague-Dawley rat at 10 mg/kg, po at 2 hrs by LC-MS/MS analysis; assay type: ADME, organism-based; parameters: dose 10 mg/kg, route oral
Procedure, shortened: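 Overnight-fasted male Sprague-Dawley rats (180–220 g) were given 10 mg/kg by gastric intubation of a 5 mg/mL suspension in 0.5% methocellulose. Blood was collected after decapitation at 2, 4, 7 and 25 h under isoflurane anaesthesia. Plasma compound was measured as in the mouse assay, n = 5.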

[3] = Thermodynamic solubility in 0.01N HCl; settings: read-out: Therm_solubility
Mus musculus [4] = assay: Antialzheimer activity in CD1 mouse assessed as amyloid beta 42 level in brain at 30 mg/kg, po at 24 hrs by ELISA relative to control; assay type: functional
Procedure, shortened: (§2)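 Male CD1 SPF mice, fasted overnight, got a single oral dose of 10 or 30 mg/kg. At each time point the right brain hemisphere was homogenized in 0.4% DEA/50 mM NaCl with protease inhibitors and spun at 221300g for 50 min. The supernatant was neutralized with Tris-HCl pH 6.8. Aβ38 or Aβ42 was read by sandwich ELISA with a fluorogenic peroxidase substrate (ex 320/em 420 nm). Results are mean % change versus T = 0 h, n = 4.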

Mus musculus [5] = assay: Inhibition of gamma-secretase in CD1 mouse assessed as total amyloid beta level in brain at 30 mg/kg, po at 24 hrs by ELISA relative to control; assay type: functional; parameters: scale not given: the % may be the effect or the level left
Procedure, shortened: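 Fasted male CD1 SPF mice were dosed orally at 10 or 30 mg/kg in 20% Captisol. Right hemisphere was homogenized in 0.4% DEA/50 mM NaCl and the high-speed supernatant neutralized. Aβtotal ELISA used N-terminal JRF/rAβ/2 capture, biotinylated 4G8 and streptavidin-peroxidase, then a fluorogenic substrate (ex 320/em 420 nm). Standards spanned 10000–0.3 pg/mL. Values are % change vs T = 0 h, n = 4.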

[6] = biological target: Gamma-secretase (Homo sapiens) (UniProt Q96BI3+Q9NZ42+Q8WW43+P49768+Q92542+P49810); assay: Inhibition of gamma-secretase in human SK-N-BE(2) cells expressing wild type APP 695 assessed as reduction in total amyloid beta level up to 10 uM after overnight incubation by sandwich immunoassay; assay type: cell-based
Procedure, shortened: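 SK-N-BE(2) cells with wild-type APP695 were plated at 10⁴ cells/well in supplemented Ultraculture with test compound at several concentrations. They were incubated overnight at 37 °C, 5% CO₂. Supernatant Aβtotal was measured by AlphaLisa sandwich immunoassay (JRF/AβN/25 capture, biotinylated 4G8). Data are % of the maximum Aβtotal seen without compound.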

[7] = Oral bioavailability in beagle dog at 5 mg/kg; assay type: ADME, organism-based, Canis lupus familiaris; settings: in vivo
[8] = Drug metabolism in human liver microsomes at 1 uM after 15 mins by ion-trap mass spectrophotometry; assay type: ADME, Microsome; settings: read-out: Drug metabolism
Rattus norvegicus [9] = assay: Antialzheimer activity in Sprague-Dawley rat assessed as amyloid beta 38 level in brain at 10 mg/kg, po at 2 hrs by ELISA relative to control; assay type: functional; procedure, shortened: as §1
Rattus norvegicus [10] = assay: Antialzheimer activity in Sprague-Dawley rat assessed as amyloid beta 42 level in CSF at 10 mg/kg, po at 2 hrs by ELISA relative to control; assay type: functional; procedure, shortened: as §1
MDR1 = assay: Apparent permeability from apical to basal side of pig LLCPK1 cells expressing MDR1; assay type: ADME, cell-based, Sus scrofa; settings: LLC-PK1
[11] = Oral bioavailability in CD1 Swiss mouse at 10 mg/kg; assay type: ADME, organism-based; settings: in vivo
Mus musculus [12] = assay: Antialzheimer activity in CD1 mouse assessed as amyloid beta 42 level in brain at 30 mg/kg, po at 8 hrs by ELISA relative to control; assay type: functional; procedure, shortened: as §2
Canis familiaris [13] = assay: Antialzheimer activity in beagle dog assessed as amyloid beta 40 level in cerebrospinal fluid at 20 mg/kg, po at 4 hrs by ELISA relative to control
Canis familiaris [14] = assay: Antialzheimer activity in beagle dog assessed as amyloid beta 40 level in cerebrospinal fluid at 20 mg/kg, po at 8 hrs by ELISA relative to control
Mus musculus [15] = assay: Antialzheimer activity in CD1 mouse assessed as amyloid beta 38 level in brain at 10 mg/kg, po at 24 hrs by ELISA relative to control; assay type: functional; procedure, shortened: as §2
[16] = Inhibition of sodium channel site 2 at 10 uM
Rattus norvegicus [17] = assay: Antialzheimer activity in Sprague-Dawley rat assessed as amyloid beta 42 level in CSF at 10 mg/kg, po at 25 hrs by ELISA relative to control; assay type: functional; procedure, shortened: as §1
[18] = Plasma concentration in CD1 mouse at 30 mg/kg, po at 8 hrs by LC-MS/MS analysis; assay type: ADME, organism-based; parameters: dose 30 mg/kg, route oral
Procedure, shortened: (§3)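 Mice received a single 10 or 30 mg/kg oral dose. Plasma was sampled at several time points up to 48 h, with EDTA plasma obtained by centrifugation at 1900g, 10 min, 4 °C. Compound was quantified by LC-MS/MS, n = 4.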

Cytochrome P450 2C9 = Cytochrome P450 2C9 (Homo sapiens, UniProt P11712); assay: Inhibition of CYP2C9 in human liver microsomes using tolbutamide as substrate; assay type: ADME, Microsome
Plasma = assay: Plasma concentration in CD1 mouse at 30 mg/kg, po at 48 hrs by LC-MS/MS analysis; assay type: ADME, organism-based; parameters: dose 30 mg/kg, route oral; settings: in vivo, BLD = below limit of detection; procedure, shortened: as §3
[19] = Drug metabolism in rat liver microsomes at 1 uM after 15 mins by ion-trap mass spectrophotometry; assay type: ADME, Microsome; settings: read-out: Drug metabolism
Mus musculus [20] = assay: Antialzheimer activity in CD1 mouse assessed as amyloid beta 38 level in brain at 30 mg/kg, po at 4 hrs by ELISA relative to control; assay type: functional; procedure, shortened: as §2
Rattus norvegicus [21] = assay: Antialzheimer activity in Sprague-Dawley rat assessed as amyloid beta 40 level in brain at 10 mg/kg, po at 25 hrs by ELISA relative to control; assay type: functional; procedure, shortened: as §1
[22] = Plasma concentration in CD1 mouse at 30 mg/kg, po at 4 hrs by LC-MS/MS analysis; assay type: ADME, organism-based; parameters: dose 30 mg/kg, route oral
Procedure, shortened: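 Single oral dose to overnight-fasted male CD1 mice in 20% Captisol suspension. Plasma was taken at 4 h by decapitation into EDTA tubes and spun at 1900g for 10 min at 4 °C. Compound was measured by a qualified LC-MS/MS method. Values are geometric means of at least four runs.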

[23] = Fraction unbound in human plasma; assay type: ADME, cell-free
Mus musculus [24] = assay: Antialzheimer activity in CD1 mouse assessed as amyloid beta 42 level in brain at 10 mg/kg, po at 4 hrs by ELISA relative to control; assay type: functional; procedure, shortened: as §2

Chain of Cytochrome P450 2C9 (P11712 whole entry): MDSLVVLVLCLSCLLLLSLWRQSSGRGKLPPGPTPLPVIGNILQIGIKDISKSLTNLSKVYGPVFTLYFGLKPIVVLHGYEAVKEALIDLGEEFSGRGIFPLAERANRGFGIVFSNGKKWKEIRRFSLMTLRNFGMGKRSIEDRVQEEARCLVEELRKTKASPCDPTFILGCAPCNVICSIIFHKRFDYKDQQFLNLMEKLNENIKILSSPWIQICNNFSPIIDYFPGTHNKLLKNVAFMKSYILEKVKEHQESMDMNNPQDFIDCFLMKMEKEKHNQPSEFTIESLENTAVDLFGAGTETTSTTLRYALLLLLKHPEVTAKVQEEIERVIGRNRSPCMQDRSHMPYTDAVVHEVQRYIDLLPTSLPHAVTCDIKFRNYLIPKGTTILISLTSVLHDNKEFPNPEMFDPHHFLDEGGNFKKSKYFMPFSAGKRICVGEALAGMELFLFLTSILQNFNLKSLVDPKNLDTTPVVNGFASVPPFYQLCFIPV

Compound: COc1nc(Nc2cccc3c2nc(-c2ccc(F)cc2)n3C)ccc1-n1cnc(C)c1
- Activity (Rattus norvegicus [1]): 735%
- concentration at 2 h [2]: 4.6 µM
- solubility thermodynamic [3]: 1170 µg/mL (≈ 2730 µM)
- Activity (Mus musculus [4]): 77%
- Activity (Mus musculus [5]): 104%
- inhibition [6]: inactive
- bioavailability [7]: 64%
- metabolised at 0.25 h, 1 µM [8]: 6%
- Activity (Rattus norvegicus [9]): 149%
- Activity (Rattus norvegicus [10]): 65%
- Papp A→B (MDR1): 8 ×10⁻⁶ cm/s
- bioavailability [11]: 100%
- Activity (Mus musculus [12]): 29%
- Activity (Canis familiaris [13]): 89%
- Activity (Canis familiaris [14]): 64%
- Activity (Mus musculus [15]): 83%
- inhibition [16]: 60%
- Activity (Rattus norvegicus [17]): 89%
- concentration at 8 h [18]: 10.5 µM
- IC50 (Cytochrome P450 2C9): 21.9 µM
- Cp (Plasma): BLD
- metabolised at 0.25 h, 1 µM [19]: 16%
- Activity (Mus musculus [20]): 165%
- Activity (Rattus norvegicus [21]): 107%
- concentration at 4 h [22]: 19.5 µM
- fraction unbound [23]: 0.0013
- Activity (Mus musculus [24]): 49%
